In ChEMBL document CHEMBL1129731, “The chemistry of pseudomonic acid. 17. Dual-action C-1 oxazole derivatives of pseudomonic acid having an extended spectrum of antibacterial activity” (J Med Chem, 1996):
≈ marks a conversion by molar mass, not a printed value.

What was measured:
Mus musculus [1] = test: Total […] dose against Staphylococcus aureus after […] administration (1+5 hr post infection) to mouse; assay type: organism-based; details: in vivo, po
Method in brief: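 CD1 male mice, groups of five, infected ip with S. aureus Smith, 1.3 × 10^10 cfu (po groups) or 5 × 10^9 cfu (sc groups); dosed po or sc at 1 + 5 h postinfection, 0.2 mL/mouse. CD50 = total dose protecting 50% of mice from death, scored day 2 postinfection.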

Haemophilus influenzae = test: compound was tested for antibacterial activity against Haemophilus influenzae Q1.; assay type: functional
Method in brief: (§1)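 Broth microdilution in Mueller–Hinton broth supplemented (final) with 5% heat-inactivated horse serum, 0.02 mg/mL hematin and 0.08 mg/mL NAD; inoculum 5 × 10^5 cfu/mL from overnight broth cultures; 37 °C for 18 h; MIC (µg/mL) read as lowest concentration inhibiting growth.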

Staphylococcus aureus [2] = test: compound was tested for antibacterial activity against Staphylococcus aureus NCTC 6571.; assay type: functional
Method in brief: (§2)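 Broth microdilution in Mueller–Hinton broth; overnight broth cultures added to final 5 × 10^5 cfu/mL; incubated 37 °C, 18 h. MIC (µg/mL) taken as lowest concentration inhibiting growth.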

Escherichia coli [3] = test: compound was tested for antibacterial activity against Escherichia coli DC2.; assay type: functional; method in brief: as §2
Proteus mirabilis = test: compound was tested for antibacterial activity against Pr. mirabilis C889.; assay type: functional; method in brief: as §2
Mus musculus [4] = test: Pharmacokinetic parameter Cmax was determined in blood level in mouse after subcutaneous administration.; assay type: ADME, organism-based; parameters: route subcutaneous; details: in vivo, sc
Method in brief: (§3)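 CD1 male mice (18–22 g), nonfasted, groups of five; 50 mg/kg in 0.2 mL, dissolved in 10% ethanol then diluted 1:9 with 1% HPMC in water (po) or PBS pH 7.3 (sc). Blood sampled 5–240 min; levels by Bacillus subtilis agar bioassay (pH 7.0, 30 °C overnight) against standards in heparinized mouse blood.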

Isoleucine--tRNA ligase [5] = target: T1, Isoleucine--tRNA ligase (Staphylococcus aureus, UniProt P41972); test: compound was tested for inhibitory activity of isoleucyl-tRNA synthetase (IRS).; assay type: functional
T1 sequence (P41972 whole entry): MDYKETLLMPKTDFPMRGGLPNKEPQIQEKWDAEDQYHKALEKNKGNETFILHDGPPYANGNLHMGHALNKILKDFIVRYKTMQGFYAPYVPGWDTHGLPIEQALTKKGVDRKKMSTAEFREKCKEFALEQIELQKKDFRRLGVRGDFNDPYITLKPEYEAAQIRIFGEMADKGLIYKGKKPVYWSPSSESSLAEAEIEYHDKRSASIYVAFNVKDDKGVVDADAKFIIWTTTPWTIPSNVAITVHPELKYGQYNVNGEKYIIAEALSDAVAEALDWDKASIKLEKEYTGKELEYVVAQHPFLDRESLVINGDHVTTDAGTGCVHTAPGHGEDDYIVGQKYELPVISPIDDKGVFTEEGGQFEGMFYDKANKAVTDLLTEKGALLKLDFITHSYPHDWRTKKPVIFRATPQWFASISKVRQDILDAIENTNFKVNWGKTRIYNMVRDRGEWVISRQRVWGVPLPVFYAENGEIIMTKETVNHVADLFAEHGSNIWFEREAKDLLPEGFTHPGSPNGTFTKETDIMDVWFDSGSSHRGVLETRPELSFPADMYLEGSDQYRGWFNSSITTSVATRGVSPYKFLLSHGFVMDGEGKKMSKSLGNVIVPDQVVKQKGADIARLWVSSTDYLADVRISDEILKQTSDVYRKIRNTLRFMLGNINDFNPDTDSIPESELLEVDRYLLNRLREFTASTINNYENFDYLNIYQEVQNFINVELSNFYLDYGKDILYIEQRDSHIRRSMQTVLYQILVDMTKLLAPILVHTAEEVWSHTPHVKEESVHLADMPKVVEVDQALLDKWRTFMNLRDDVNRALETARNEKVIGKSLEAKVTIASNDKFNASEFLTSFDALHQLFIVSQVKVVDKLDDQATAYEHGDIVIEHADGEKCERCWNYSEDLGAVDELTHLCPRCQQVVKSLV

Klebsiella pneumoniae = test: compound was tested for antibacterial activity against Klebsiella pneumoniae E70.; assay type: functional; method in brief: as §2
Mus musculus [6] = test: Total […] dose against Staphylococcus aureus after sc administration (1+5 hr post infection) to mouse; details: in vivo
Staphylococcus aureus [7] = test: compound was tested for antibacterial activity against Staphylococcus aureus F 89.; assay type: functional; method in brief: as §2
Enterobacter cloacae = test: compound was tested for antibacterial activity against Ent. cloacae N1.; assay type: functional
Enterococcus faecalis = test: compound was tested for antibacterial activity against Ent. faecalis I; assay type: functional; method in brief: as §2
Pseudomonas aeruginosa = test: compound was tested for antibacterial activity against Pseudomonas aeruginosa K799 wt.; assay type: functional; method in brief: as §2
Mus musculus [8] = test: Pharmacokinetic parameter AUC was determined in blood level in mouse after oral administration.; assay type: ADME, organism-based; details: in vivo; method in brief: as §3
Moraxella catarrhalis = test: compound was tested for antibacterial activity against Moraxella catarrhalis 1502.; assay type: functional; method in brief: as §1
[9] = Pharmacokinetic parameter Cmax was determined in blood level in mouse after oral administration.; assay type: ADME, organism-based; parameters: route oral; method in brief: as §3
[10] = Pharmacokinetic parameter Tmax was determined in blood level in mouse after subcutaneous administration.; assay type: ADME, organism-based; details: sc; method in brief: as §3
[11] = test system: Staphylococcus epidermidis; test: compound was tested for antibacterial activity aagainst Staphylococcus epidermidis PHLN 20.; assay type: functional; method in brief: as §2
[12] = Pharmacokinetic parameter Tmax was determined in blood level in mouse after oral administration.; assay type: ADME, organism-based; method in brief: as §3
Mus musculus [13] = test: Pharmacokinetic parameter AUC was determined in blood level in mouse after subcutaneous administration.; assay type: ADME, organism-based; details: in vivo, sc; method in brief: as §3
Staphylococcus aureus [14] = test: compound was tested for antibacterial activity against Staphylococcus aureus C 37.; assay type: functional
Streptococcus pneumoniae = test: compound was tested for antibacterial activity against Strep. pneumoniae 1761.; assay type: functional; method in brief: as §1
Escherichia coli [15] = test: compound was tested for antibacterial activity against Escherichia coli DC0.; assay type: functional
Streptococcus pyogenes = test: compound was tested for antibacterial activity against Streptococcus pyogenes CN10.; assay type: functional; method in brief: as §1
Bacteroides fragilis = test: compound was tested for antibacterial activity Bacteroides fragilis NCTC 10581.; assay type: functional
Isoleucine--tRNA ligase [16] = target: T1, Isoleucine--tRNA ligase; test: Inhibitory activity against isoleucyl-tRNA synthetase (IRS) of Staphylococcus aureus NCTC 6571
Staphylococcus aureus [17] = test: Minimum inhibitory activity against Staphylococcus aureus C 7; assay type: functional; method in brief: as §2
Isoleucine--tRNA ligase [18] = target: T1, Isoleucine--tRNA ligase; test: Inhibitory activity against isoleucyl-tRNA synthetase (IRS) of Staphylococcus aureus 11481; assay type: functional
Staphylococcus aureus [19] = test: Minimum inhibitory activity against Staphylococcus aureus 11481; assay type: functional; method in brief: as §2
Staphylococcus aureus [20] = test: Minimum inhibitory activity against Staphylococcus aureus NCTC 6571; assay type: functional; method in brief: as §2
Isoleucine--tRNA ligase [21] = target: T1, Isoleucine--tRNA ligase; test: Inhibitory activity against isoleucyl-tRNA synthetase (IRS) of Staphylococcus aureus; assay type: functional
[22] = target: Isoleucine--tRNA ligase, Staphylococcus aureus (UniProt P41972); test: compound was tested for inhibitory activity of isoleucyl-tRNA synthetase (IRS).

SMILES	MIC (Haemophilus influenzae) [µg/mL]	MIC (Staphylococcus aureus [2]) [µg/mL]	MIC (Escherichia coli [3]) [µg/mL]	MIC (Proteus mirabilis) [µg/mL]	MIC (Klebsiella pneumoniae) [µg/mL]	MIC (Staphylococcus aureus [7]) [µg/mL]	MIC (Enterobacter cloacae) [µg/mL]	MIC (Enterococcus faecalis) [µg/mL]	MIC (Pseudomonas aeruginosa) [µg/mL]	MIC (Moraxella catarrhalis) [µg/mL]	MIC [11] [µg/mL]	MIC (Staphylococcus aureus [14]) [µg/mL]	MIC (Streptococcus pneumoniae) [µg/mL]	MIC (Escherichia coli [15]) [µg/mL]	MIC (Streptococcus pyogenes) [µg/mL]	MIC (Bacteroides fragilis) [µg/mL]	IC50 (Isoleucine--tRNA ligase [21]) [nM]	further results
C/C(=C\c1ncc(-c2ccc([N+](=O)[O-])o2)o1)C[C@@H]1OC[C@H](C[C@@H]2O[C@H]2[C@@H](C)[C@H](C)O)[C@@H](O)[C@H]1O	< 0.06	< 0.06	< 0.06	> 64	> 64	4 (≈ 8.36 µM)	4 (≈ 8.36 µM)	16 (≈ 33.4 µM)	> 64	< 0.06	< 0.06	4 (≈ 8.36 µM)	< 0.06	16 (≈ 33.4 µM)	< 0.06	2 (≈ 4.18 µM)		CD50 (Mus musculus [1]): 3.2 mg/kg; Cmax (Mus musculus [4]): 30.5 µg/mL; IC50 (Isoleucine--tRNA ligase [5]): 400 µg/mL (≈ 836 µM); CD50 (Mus musculus [6]): 1.2 mg/kg; AUC (Mus musculus [8]): 1734 ug m-1 min-1; Cmax [9]: 28700 ng/mL; Tmax [10]: 5 min; Tmax [12]: 15 min; AUC (Mus musculus [13]): 2407 ug m-1 min-1
C/C(=C\c1ncc(-c2ccc([N+](=O)[O-])s2)o1)C[C@@H]1OC[C@H](C[C@@H]2O[C@H]2[C@@H](C)[C@H](C)O)[C@@H](O)[C@H]1O	< 0.06	0.125 (≈ 0.253 µM)	< 0.06	> 64	> 64	8 (≈ 16.2 µM)	> 64	> 64	> 64	< 0.06	< 0.06	8 (≈ 16.2 µM)	< 0.06	> 64	< 0.06	2 (≈ 4.04 µM)		IC50 (Isoleucine--tRNA ligase [16]): 6.67 nM; MIC (Staphylococcus aureus [17]): 32 µg/mL (≈ 64.7 µM); IC50 (Isoleucine--tRNA ligase [18]): 243 nM; MIC (Staphylococcus aureus [19]): 8 µg/mL (≈ 16.2 µM); MIC (Staphylococcus aureus [20]): 0.13 µg/mL (≈ 0.263 µM)
C/C(=C\c1ncc(-c2ccc([N+](=O)[O-])cc2)o1)C[C@@H]1OC[C@H](C[C@@H]2O[C@H]2[C@@H](C)[C@H](C)O)[C@@H](O)[C@H]1O	0.25 (≈ 0.512 µM)	0.125 (≈ 0.256 µM)	< 0.06	> 64	> 64	> 64	32 (≈ 65.5 µM)	32 (≈ 65.5 µM)	> 64	1 (≈ 2.05 µM)	0.125 (≈ 0.256 µM)	> 64	< 0.06	64 (≈ 131 µM)	0.125 (≈ 0.256 µM)	> 64	7.98	
C/C(=C\c1ncc(-c2cc([N+](=O)[O-])cs2)o1)C[C@@H]1OC[C@H](C[C@@H]2O[C@H]2[C@@H](C)[C@H](C)O)[C@@H](O)[C@H]1O	< 0.06	< 0.06	< 0.06	64 (≈ 129 µM)	32 (≈ 64.7 µM)	> 64	16 (≈ 32.4 µM)	32 (≈ 64.7 µM)	> 64	< 0.06	< 0.06	32 (≈ 64.7 µM)	< 0.06	32 (≈ 64.7 µM)	< 0.06	> 64	6.87	
C/C(=C\c1ncc(-c2csc([N+](=O)[O-])c2)o1)C[C@@H]1OC[C@H](C[C@@H]2O[C@H]2[C@@H](C)[C@H](C)O)[C@@H](O)[C@H]1O	< 0.06	0.125 (≈ 0.253 µM)	< 0.06	64 (≈ 129 µM)	64 (≈ 129 µM)	64 (≈ 129 µM)	16 (≈ 32.4 µM)	32 (≈ 64.7 µM)	> 64	0.125 (≈ 0.253 µM)	0.125 (≈ 0.253 µM)	32 (≈ 64.7 µM)	< 0.06	32 (≈ 64.7 µM)	< 0.06	16 (≈ 32.4 µM)	4.45	
C/C(=C\c1ncc(-c2ncc([N+](=O)[O-])n2C)o1)C[C@@H]1OC[C@H](C[C@@H]2O[C@H]2[C@@H](C)[C@H](C)O)[C@@H](O)[C@H]1O	< 0.06	2 (≈ 4.06 µM)	1 (≈ 2.03 µM)	> 64	> 64	> 64	> 64	64 (≈ 130 µM)	> 64	0.25 (≈ 0.508 µM)	< 0.06	> 64	0.5 (≈ 1.02 µM)	> 64	0.25 (≈ 0.508 µM)	0.5 (≈ 1.02 µM)		IC50 [22]: 0.7 ng/mL (≈ 0.00142 µM)
CN[C@H](CC(C)C)C(=O)N[C@H]1C(=O)N[C@@H](CC(N)=O)C(=O)N[C@H]2C(=O)N[C@H]3C(=O)N[C@H](C(=O)N[C@H](C(=O)O)c4cc(O)cc(O)c4-c4cc3ccc4O)[C@H](O)c3ccc(c(Cl)c3)Oc3cc2cc(c3O[C@@H]2O[C@H](CO)[C@@H](O)[C@H](O)[C@H]2O[C@H]2C[C@](C)(N)[C@H](O)[C@H](C)O2)Oc2ccc(cc2Cl)[C@H]1O [VANCOMYCIN]																		CD50 (Mus musculus [6]): 3.8 mg/kg
